Laboratory results as given in ChEMBL document CHEMBL4699407, “Isoquinoline thiosemicarbazone displays potent anticancer activity with in vivo efficacy against aggressive leukemias” (RSC Med Chem, 2020).
Calls of active or inactive are those of the source. The rule behind the calls is not given here.

Legend:
MIA PaCa-2 [1] = experiment: Induction of apoptosis in human MIA PaCa-2 cells assessed as increase in early apoptotic cells at 25 nM incubated for 72 hrs by annexin V and propidium iodide staining based flow cytometry analysis relative to control; type: functional
Outline: (§1)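 Cells given 25 nM compound with or without 20 μM Cu(II) and/or the ATR inhibitor VE-822 at 250 nM for 72 h. Stained with annexin V-FITC and propidium iodide, then analysed on a five-laser flow cytometer to score viable, early apoptotic, late apoptotic and necrotic fractions against vehicle.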

BXPC-3 = experiment: Cytotoxicity against human BXPC-3 cells assessed as reduction in cell viability in presence of Cu2+ incubated for 72 hrs by cell titer-glo luminescent cell viability assay; type: functional, cell-based; conditions: BXPC-3, 72 h
Outline: (§2)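 Cells were grown in DMEM or RPMI with 10% FBS, without antibiotics, at 37 °C, 20% O2, 5% CO2. Adherent lines were seeded at 500 cells/well. Serially diluted compound was given with 20 μM Cu(II) (CuCl2) for 72 h; leukemia models received pre-formed 1:1 copper complex. ATP was read by CellTiter-Glo luminescence. IC50 is relative to DMSO-treated cells.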

HPAF-II = experiment: Cytotoxicity against human HPAF-II cells assessed as reduction in cell viability in presence of Cu2+ incubated for 72 hrs by cell titer-glo luminescent cell viability assay; type: functional, cell-based; outline: as §2
PANC-1 = experiment: Cytotoxicity against human PANC-1 cells assessed as reduction in cell viability in presence of Cu2+ incubated for 72 hrs by cell titer-glo luminescent cell viability assay; type: functional, cell-based; conditions: PANC-1, 72 h; outline: as §2
MIA PaCa-2 [2] = experiment: Cytotoxicity against human MIA PaCa2 cells assessed as reduction in cell viability at 25 nM in presence of Cu2+ and BCPS incubated for 24 hrs by trypan blue assay; type: functional, cell-based
Outline: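 MIAPACA2 cells were given 25 nM compound plus 20 μM Cu(II) for 24 h, with or without the membrane-impermeable copper chelator bathocuproine disulfonate (300 μM). Viable cells were measured by trypan blue exclusion on a Vi-Cell counter.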

143B = experiment: Cytotoxicity against human 143-BTK Rho0 cells assessed as reduction in cell viability at 25 to 100 nM incubated for 48 hrs by trypan blue assay; type: functional, cell-based; conditions: dose nM 25-100, time 48.0 hrs
Outline: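 143 BTK parental (WT) and ρ0 cells were exposed to the indicated compound concentrations plus 20 μM Cu(II) for 48 h. Viable cells were counted by trypan blue staining on a Vi-Cell counter. Mean ± SD, n = 2, Student t-test.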

MIA PaCa-2 [3] = experiment: Cytotoxicity against human MIA PaCa2 cells assessed as reduction in cell viability 72 hrs by cell titer-glo luminescent cell viability assay; type: functional
Outline: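 MIAPACA2 cells in conventional medium without copper supplement got serially diluted compound for 72 h. ATP content was read by CellTiter-Glo, and IC90 (90% proliferation inhibition vs DMSO control) was calculated.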

ASPC1 = experiment: Cytotoxicity against human ASPC1 cells assessed as reduction in cell viability in presence of Cu2+ incubated for 72 hrs by cell titer-glo luminescent cell viability assay; type: functional, cell-based; conditions: ASPC1, 72 h; outline: as §2
MIA PaCa-2 [4] = experiment: Induction of apoptosis in human MIA PaCa-2 cells assessed as increase in late apoptotic cells at 25 nM incubated for 72 hrs by annexin V and propidium iodide staining based flow cytometry analysis relative to control; type: functional; outline: as §1
MIA PaCa-2 [5] = experiment: Induction of apoptosis in human MIA PaCa-2 cells assessed as decrease in viable cells at 25 nM in presence of ATRi incubated for 72 hrs by annexin V and propidium iodide staining based flow cytometry analysis relative to control; type: functional; outline: as §1
MOLT-4 = experiment: Cytotoxicity against human MOLT-4 cells assessed as reduction in cell viability in presence of Cu2+ incubated for 72 hrs by cell titer-glo luminescent cell viability assay; type: functional, cell-based; conditions: MOLT-4, 72 h; outline: as §2
[6] = Cytotoxicity against human HPDE cells assessed as reduction in cell viability in presence of Cu2+ incubated for 72 hrs by cell titer-glo luminescent cell viability assay; type: cell-based; outline: as §2
[7] = Cytotoxicity against human SUIT-2 cells assessed as reduction in cell viability in presence of Cu2+ incubated for 72 hrs by cell titer-glo luminescent cell viability assay; type: functional, cell-based; conditions: SUIT-2, 72 h; outline: as §2
MIA PaCa-2 [8] = experiment: Induction of apoptosis in human MIA PaCa-2 cells assessed as reduction in viable cells at 25 nM in presence of Cu2+ and ATRi incubated for 72 hrs by annexin V and propidium iodide staining based flow cytometry analysis relative to control; type: functional; outline: as §1
MIA PaCa-2 [9] = experiment: Cytotoxicity against human MIA PaCa2 cells assessed as reduction in cell viability at 25 nM in presence of Zn2+ incubated for 72 hrs by cell titer-glo luminescent cell viability assay; type: functional, cell-based
Outline: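 MIAPACA2 cells were exposed to compound for 72 h with 20 μM Fe(II) or Zn(II) supplement. Proliferation was read by CellTiter-Glo ATP luminescence.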

YAPC = experiment: Cytotoxicity against human YAPC cells assessed as reduction in cell viability in presence of Cu2+ incubated for 72 hrs by cell titer-glo luminescent cell viability assay; type: functional, cell-based; outline: as §2
SW1990 = experiment: Cytotoxicity against human SW1990 cells assessed as reduction in cell viability in presence of Cu2+ incubated for 72 hrs by cell titer-glo luminescent cell viability assay; type: functional, cell-based; conditions: SW1990, 72 h; outline: as §2
MIA PaCa-2 [10] = experiment: Induction of apoptosis in human MIA PaCa-2 cells assessed as increase in late apoptotic cells at 25 nM in presence of Cu2+ and ATRi incubated for 72 hrs by annexin V and propidium iodide staining based flow cytometry analysis relative to control; type: functional; outline: as §1
MIA PaCa-2 [11] = experiment: Induction of apoptosis in human MIA PaCa-2 cells assessed as reduction in viable cells at 25 nM in presence of Cu2+ incubated for 72 hrs by annexin V and propidium iodide staining based flow cytometry analysis relative to control; type: functional; outline: as §1
MIA PaCa-2 [12] = experiment: Induction of apoptosis in human MIA PaCa-2 cells assessed as increase in late apoptotic cells at 25 nM in presence of Cu2+ incubated for 72 hrs by annexin V and propidium iodide staining based flow cytometry analysis relative to control; type: functional; outline: as §1
MIA PaCa-2 [13] = experiment: Induction of apoptosis in human MIA PaCa-2 cells assessed as increase in early apoptotic cells at 25 nM in presence of ATRi incubated for 72 hrs by annexin V and propidium iodide staining based flow cytometry analysis relative to control; type: functional; outline: as §1
MIA PaCa-2 [14] = experiment: Cytotoxicity against human MIA PaCa2 cells assessed as reduction in cell viability in presence of Cu2+ incubated for 72 hrs by cell titer-glo luminescent cell viability assay; type: functional, cell-based; conditions: MIA PaCa-2, 72 h; outline: as §2
MIA PaCa-2 [15] = experiment: Induction of apoptosis in human MIA PaCa-2 cells assessed as increase in early apoptotic cells at 25 nM in presence of Cu2+ incubated for 72 hrs by annexin V and propidium iodide staining based flow cytometry analysis relative to control; type: functional; outline: as §1
MIA PaCa-2 [16] = experiment: Induction of DNA damage in human MIA PaCa-2 cells assessed as decrease in UTP level at 25 nM in presence of Cu2+ incubated for 48 hrs by LC-MS/MS analysis; type: functional, cell-based
Outline: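 Cells in DMEM or RPMI with 10% FBS, 37 °C, 5% CO2. Treated with 25 nM compound plus 20 μM Cu(II) for 48 h. Nucleotide pools quantified by LC-MS/MS with multiple reaction monitoring. Cells were in glucose-free DMEM with 10% dialyzed FBS and 11 mM [U-13C6]glucose for 48 h, and glucose-labeled pools were compared. Mean ± SD, n = 3, two-way ANOVA with Bonferroni correction.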

CN(C)C(=S)NN=Cc1nccc2cc(F)ccc12
Activity (MIA PaCa-2 [1]): 1.85% | IC50 (BXPC-3): 1 nM | IC50 (HPAF-II): 1 nM | IC50 (PANC-1): 1 nM | Activity (MIA PaCa-2 [2]): inactive | Activity (143B): inactive | IC90 (MIA PaCa-2 [3]): 111 nM | IC50 (ASPC1): 1 nM | Activity (MIA PaCa-2 [4]): 0.79% | Activity (MIA PaCa-2 [5]): 64.7% | IC50 (MOLT-4): 1 nM | Activity [6]: Non-Toxic | IC50 [7]: 1 nM | Activity (MIA PaCa-2 [8]): 27.8% | Activity (MIA PaCa-2 [9]): inactive | IC50 (YAPC): 1 nM | IC50 (SW1990): 1 nM | Activity (MIA PaCa-2 [10]): 42.7% | Activity (MIA PaCa-2 [11]): 77.5% | Activity (MIA PaCa-2 [12]): 3.68% | Activity (MIA PaCa-2 [13]): 9.11% | IC90 (MIA PaCa-2 [14]): 21.6 nM | Activity (MIA PaCa-2 [15]): 13.9% | Activity (MIA PaCa-2 [16]): inactive
